The RNAGym collection of RNA variant scans (doi:10.1126/science.aae0568)
Variants at the floor of the assay were thinned out.

B1: tRNA (parent)
chain: GUUCCGUUGGCGUAAUGGUAACGCGUCUCCCUCCUAAGGAGAAGACUGCGGGUUCGAGUCCCGUACGGAACG

Variants of: B1
Assay: yeast fitness relative to wild type (ratio to wild type); higher = fitter; tRNA-Arg(CCU), competitive growth, 37 C, YPD
Method in brief: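 Variants of the tRNA-Arg(CCU) gene, chemically synthesised with a 3% per-site mutation rate at 69 sites, were placed at the native genomic locus in Saccharomyces cerevisiae. The pooled strains were competed in YPD at 37°C for 24 hours in six parallel replicates. Gene amplicons from the start population and from each end population were read by 100-nucleotide paired-end sequencing. Darwinian fitness relative to wild type came from changes in genotype frequencies; genotypes needed ≥ 100 starting reads, and estimates < 0.5 were set to 0.5.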
G6A G18C C61G showed a yeast fitness of 0.563. G6A U35A C62A C66G gave a yeast fitness of 0.694. With G6A C34A U47G C49G C60G the yeast fitness was no more than 0.5. Variant G6A U13A A14G G41C has a yeast fitness of no more than 0.5. Variant G6A C49U has a yeast fitness of 0.959. For G6A U16G A21G A40G A42U G67C, the yeast fitness was no more than 0.5. Work on G6C A36G G51A yielded a yeast fitness of no more than 0.5. For G6C A14G A20C G68C, the yeast fitness was no more than 0.5. Variant G6A U8C G10A U19C G41A U47C has a yeast fitness of no more than 0.5. With G6A G12A the yeast fitness was 0.764. With G6A C29A G67C the yeast fitness was no more than 0.5. Work on G6A C27U A42U yielded a yeast fitness of no more than 0.5. G6A C31U G63A gave a yeast fitness of 0.582. For G6A U26A C30G U59C, the yeast fitness was no more than 0.5. Variant G6C A15G G51A C66U A69C has a yeast fitness of no more than 0.5. Variant G6A C33G C34G C61A G67U has a yeast fitness of no more than 0.5. G6C A42C gave a yeast fitness of 0.808. In the case of G6C A40G A42G A57C C66U, the yeast fitness is reported as no more than 0.5. G6A U8C G10C gave a yeast fitness of no more than 0.5. Work on G6A G48C G63C yielded a yeast fitness of 0.667. Variant G6A G44C G50C A57G has a yeast fitness of no more than 0.5. Work on G6A U54C yielded a yeast fitness of 0.948. Work on G6A U54A yielded a yeast fitness of 0.674. Work on G6A C55U G58A G67A yielded a yeast fitness of no more than 0.5. G6C A57G A65G C66U gave a yeast fitness of 0.537. G6A C22U A37G G68A A69G showed a yeast fitness of no more than 0.5. G6A C24G G39C C61U C66U showed a yeast fitness of no more than 0.5. With G6A U8G U13A C30U G39C C55G the yeast fitness was no more than 0.5. G6A G38A U47A C60G showed a yeast fitness of no more than 0.5. Work on G6A G9C C31U yielded a yeast fitness of no more than 0.5. With G6A C24U A37G C61G C66U A69U the yeast fitness was no more than 0.5. In the case of G6A U16G A21G A40G A42U, the yeast fitness is reported as 0.535. For G6A C27G A45G, the yeast fitness was 0.521. Variant G6C A14G C49G G50A has a yeast fitness of no more than 0.5. Work on G6A G12A C27G G68C A70U yielded a yeast fitness of 0.549. In the case of G6A C31G G50A, the yeast fitness is reported as 0.61. Variant G6A C24U U59C A69C has a yeast fitness of no more than 0.5. G6C A21G C55A C61A gave a yeast fitness of no more than 0.5. G6A C66U G67A showed a yeast fitness of 0.661. In the case of G6A C34G U59A, the yeast fitness is reported as 0.547. Variant G6C C11A U32A A42G C55U C61U has a yeast fitness of no more than 0.5. Work on G6A C27G C34G A65C yielded a yeast fitness of no more than 0.5. With G6C A42U C49U the yeast fitness was 0.595. In the case of G6C A21U, the yeast fitness is reported as 0.673. G6A C27G gave a yeast fitness of 0.758. G6C A20C showed a yeast fitness of 0.773. G6C A20G showed a yeast fitness of 0.773. In the case of G6A G12A U16C, the yeast fitness is reported as 0.537. Variant G6A U19C C30G A69C has a yeast fitness of no more than 0.5. For G6A U64A, the yeast fitness was 0.71. G6A U19C G41C gave a yeast fitness of 0.67. With G6A C29A U32C A42U G67A the yeast fitness was no more than 0.5. Work on G6A C31A A37C yielded a yeast fitness of no more than 0.5. G6C C11U C31G A36G gave a yeast fitness of 0.66. G6A U16A A36C gave a yeast fitness of no more than 0.5. G6A C60A G67C gave a yeast fitness of 0.536. Work on G6C A14G U35G yielded a yeast fitness of 0.605. G6A U16A C33G A36U gave a yeast fitness of no more than 0.5. G6C A45G gave a yeast fitness of 0.823. With G6A U26C C29A the yeast fitness was no more than 0.5. Variant G6A C27U C29A G58C C66U has a yeast fitness of no more than 0.5. With G6C C11U C27G G41C the yeast fitness was no more than 0.5. G6A U28A C30A showed a yeast fitness of no more than 0.5. Variant G6A G9C U32C A36G has a yeast fitness of no more than 0.5. For G6C A14C C31G A42U A43G, the yeast fitness was no more than 0.5. G6A G12A C27U C30G C55U A57C showed a yeast fitness of no more than 0.5. G6A U13A U19C A40U G67A gave a yeast fitness of no more than 0.5. For G6C A21U A36C A57G, the yeast fitness was no more than 0.5. G6A G39C showed a yeast fitness of 0.821. In the case of G6A C24U A36C A43U A69U, the yeast fitness is reported as no more than 0.5. G6A G9C C31U C62U G68C gave a yeast fitness of no more than 0.5. Work on G6A U7G G25C U53A A69C yielded a yeast fitness of no more than 0.5. In the case of G6A C22U A40G A43U C46G C49G C62U, the yeast fitness is reported as no more than 0.5. Variant G6A G48C C49U has a yeast fitness of 0.652. G6C A20C U35C A40G A42U G58A G63A G67A showed a yeast fitness of no more than 0.5. In the case of G6C A37G A70C, the yeast fitness is reported as no more than 0.5. Variant G6A U13G C27U C61G C66U has a yeast fitness of no more than 0.5. For G6A G10C A20G C22U G38C C61G, the yeast fitness was no more than 0.5. With G6A G10A G39C A70C the yeast fitness was no more than 0.5. Work on G6A C24A C27U C29G G44C G68C yielded a yeast fitness of no more than 0.5. Work on G6A U35G A42G G56C yielded a yeast fitness of no more than 0.5. For G6A C31G A70C, the yeast fitness was 0.553. G6C A14C C29U C34G C46U C66A G68C gave a yeast fitness of no more than 0.5. In the case of G6A C34G G68A, the yeast fitness is reported as 0.556. Work on G6A C27U C29A yielded a yeast fitness of no more than 0.5. G6A U28C A45G showed a yeast fitness of 0.781. With G6C the yeast fitness was 1. In the case of G6C A14G A20C U47C U64A G67A, the yeast fitness is reported as no more than 0.5. Work on G6A U8A G44C A57U yielded a yeast fitness of no more than 0.5. Variant G6A G25C C34U C46A has a yeast fitness of no more than 0.5. Work on G6A C33A A37C yielded a yeast fitness of no more than 0.5. For G6C A37G A40U A45C C60G, the yeast fitness was no more than 0.5. With G6A G17A C24G C27G G67A the yeast fitness was no more than 0.5. With G6A C11U U13C A43G G67A the yeast fitness was 0.58. Work on G6A G41C yielded a yeast fitness of 0.863. G6A C49U G58A showed a yeast fitness of 0.654. G6A C61U G63C gave a yeast fitness of no more than 0.5. G6A G10A A43G U47G showed a yeast fitness of 0.761. For G6A C24A, the yeast fitness was 0.654. Work on G6C A69U yielded a yeast fitness of 0.976. For G6C A69C, the yeast fitness was 0.852. With G6C C11G C27U A42G C66U the yeast fitness was 0.552. Work on G6C C11A G23U G48C yielded a yeast fitness of no more than 0.5. With G6A G9C A14G the yeast fitness was no more than 0.5. For G6A C29A C31G G67A, the yeast fitness was no more than 0.5. With G6A G18A G23C U26A C30U U35A A43G the yeast fitness was no more than 0.5. Variant G6A C33U has a yeast fitness of 0.649. With G6A G52A G68C the yeast fitness was 0.609. For G6A C22U C30G A36G, the yeast fitness was 0.621. Work on G6C C11U G56C A69C yielded a yeast fitness of no more than 0.5. G6A C24U C61G G68U showed a yeast fitness of no more than 0.5. Work on G6A C34G C62U G68C yielded a yeast fitness of no more than 0.5. Variant G6A G9C A42U A43U A65G G68A A70C has a yeast fitness of 0.663. Variant G6A G17A C27U C33A A37C has a yeast fitness of no more than 0.5. Variant G6A C27A C30U G41C A43U C49A has a yeast fitness of 0.52. G6C A37C G51A U53C C62A A70C showed a yeast fitness of no more than 0.5. For G6A G63C, the yeast fitness was 0.727. In the case of G6C A57C A65U, the yeast fitness is reported as no more than 0.5. G6A U54C A57U G58A A65U showed a yeast fitness of no more than 0.5. For G6A G68C A69G, the yeast fitness was 0.568. G6C A45C G67C gave a yeast fitness of 0.536. G6A U19G G52A gave a yeast fitness of 0.606. G6C A42U C61A U64A A69U gave a yeast fitness of no more than 0.5. G6C C11U A21C G52A C61A G67C gave a yeast fitness of no more than 0.5. Work on G6A U26A yielded a yeast fitness of 0.95. For G6C A20C A40G A42U C60G, the yeast fitness was no more than 0.5. G6A U54G A65U gave a yeast fitness of no more than 0.5. Work on G6A U13A U26C C30G A65C yielded a yeast fitness of no more than 0.5. For G6A G50A G58A, the yeast fitness was 0.698. G6A C27G A36C A42C showed a yeast fitness of 0.58. In the case of G6A U35G A43C G51A, the yeast fitness is reported as no more than 0.5. For G6A U54C C60G, the yeast fitness was no more than 0.5. With G6A C22U G23C C49G U53G A57G the yeast fitness was no more than 0.5. With G6A G50A C66A the yeast fitness was no more than 0.5. With G6A C33G U47A U64G the yeast fitness was 0.558. G6A G23C A37U A57G A65C showed a yeast fitness of no more than 0.5. Variant G6A G9C G68C has a yeast fitness of no more than 0.5. In the case of G6A C22A U35A, the yeast fitness is reported as no more than 0.5. G6A C24U U28A C60U showed a yeast fitness of no more than 0.5. For G6C A43C, the yeast fitness was 0.739. G6C A43U showed a yeast fitness of 0.831. In the case of G6A C22A G23A C33U C34G G68C, the yeast fitness is reported as no more than 0.5. For G6A G41A C60G A65G, the yeast fitness was 0.618. In the case of G6A U8A C22G U47A A70C, the yeast fitness is reported as no more than 0.5. In the case of G6A U13G C27U C61G, the yeast fitness is reported as 0.667. Variant G6A G12A A21G C46A has a yeast fitness of 0.636. G6A G23C A37U A57G A65C A70U gave a yeast fitness of no more than 0.5. G6C A42C C49U C62U showed a yeast fitness of no more than 0.5. G6A G12C C27A A37G C49U gave a yeast fitness of no more than 0.5. For G6A G18C C30G C34A A37C C61U A65U, the yeast fitness was no more than 0.5. With G6A C34G A37U C49G the yeast fitness was 0.532. With G6A C30U A37G the yeast fitness was no more than 0.5. G6A C31A G51C C55G A57U C66U gave a yeast fitness of no more than 0.5. G6A U8G A45U G48C gave a yeast fitness of no more than 0.5. With G6C A14G A20C the yeast fitness was 0.501. Variant G6A C24U A37U A40U has a yeast fitness of no more than 0.5. With G6A G44A C46A G52A A65U the yeast fitness was no more than 0.5. Variant G6C A15C C46A has a yeast fitness of 0.504. With G6A C22U A42C U54A the yeast fitness was no more than 0.5. With G6A G41C C55G the yeast fitness was 0.529. In the case of G6A G9C C46G, the yeast fitness is reported as 0.561. For G6A G39C U54C, the yeast fitness was no more than 0.5. Work on G6A C31U G51A yielded a yeast fitness of 0.599. In the case of G6A C24U G67A, the yeast fitness is reported as 0.72. G6A G17C G18C A45G G58C C66U showed a yeast fitness of no more than 0.5. In the case of G6A C30G, the yeast fitness is reported as 0.711. With G6A U32A A37U A43C G48C the yeast fitness was no more than 0.5.
